Holding throughout (type): functional
The subject of experiment [1] is Pseudomonas aeruginosa. Put plainly: Antimicrobial activity against ampD::lox gene-deficient Pseudomonas aeruginosa PAO1 harboring dacB gene by Etest method. The essentials: (§1)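 MICs read from Etest strips on Mueller-Hinton agar per manufacturer's instructions; agents ceftazidime, cefepime, aztreonam, piperacillin, piperacillin-tazobactam, imipenem and meropenem.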

Experiment [2] deals with Pseudomonas aeruginosa. In words: Antimicrobial activity against ampD::lox gene-deficient Pseudomonas aeruginosa PAO1 by Etest method. The essentials: as §1
The test system of experiment [3] is Pseudomonas aeruginosa. In words: Antimicrobial activity against ampC::lox gene-deficient Pseudomonas aeruginosa PAO1 by Etest method. The essentials: as §1
The subject of experiment [4] is Pseudomonas aeruginosa. In words: Antimicrobial activity against ampD::lox and nagZ::lox gene-deficient Pseudomonas aeruginosa PAO1 by Etest method. The essentials: as §1
Experiment [5] concerns Pseudomonas aeruginosa. In words: Antimicrobial activity against ampD::lox and nagZ::lox gene-deficient Pseudomonas aeruginosa PAO1 harboring dacB gene by Etest method. The essentials: as §1
For experiment [6], the system named is Pseudomonas aeruginosa. Put plainly: Antimicrobial activity against ampR::lox gene-deficient Pseudomonas aeruginosa PAO1 by Etest method. The essentials:
as §1

Experiment [7] has as its system Pseudomonas aeruginosa. Put plainly: Antimicrobial activity against nagZ::lox gene-deficient Pseudomonas aeruginosa PAO1 by Etest method. The essentials:
as §1

The subject of experiment [8] is Pseudomonas aeruginosa. In words: Antimicrobial activity against dacB::lox and nagZ::lox gene-deficient Pseudomonas aeruginosa PAO1 by Etest method. The essentials: as §1
In experiment [9] the test system is Pseudomonas aeruginosa. Put plainly: Antimicrobial activity against dacB::lox gene-deficient Pseudomonas aeruginosa PAO1 by Etest method. The essentials: as §1
Experiment [10] relates to Pseudomonas aeruginosa. Put plainly: Antimicrobial activity against ampD::lox, ampDh2::lox,ampDh3::lox and nagZ::lox gene-deficient Pseudomonas aeruginosa PAO1 by Etest method. The essentials: as §1
The subject of experiment [11] is Pseudomonas aeruginosa. Put plainly: Antimicrobial activity against ampD::lox, ampDh2::lox and ampDh3::lox gene-deficient Pseudomonas aeruginosa PAO1 by Etest method. The essentials: (§2)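 Etest strips on Mueller-Hinton agar, read per manufacturer's recommendations; P. aeruginosa PAO1 triple mutant deficient in ampD, ampDh2 and ampDh3 (lox deletions). Agents tested by Etest: ceftazidime, cefepime, aztreonam, piperacillin, piperacillin-tazobactam, imipenem, meropenem.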

Experiment [12] concerns Pseudomonas aeruginosa. In words: Antimicrobial activity against Pseudomonas aeruginosa PAO1 by Etest method. The essentials:
as §1

Experiment [13] concerns Pseudomonas aeruginosa. In words: Antimicrobial activity against Pseudomonas aeruginosa PAO1 by broth microdilution method in presence of 0.5 mM NagZ inhibitor PUGNAc. The essentials:
(§3)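 Broth microdilution MICs of ceftazidime, aztreonam and piperacillin in 100 μl cation-adjusted Mueller-Hinton broth, with or without NagZ inhibitor PUGNAc at 0.5 mM or 5 mM; measurements in triplicate.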

Experiment [14] has as its system Pseudomonas aeruginosa. In words: Antimicrobial activity against ampD::lox gene-deficient Pseudomonas aeruginosa PAO1 harboring dacB gene by broth microdilution method. The essentials: as §3
The subject of experiment [15] is Pseudomonas aeruginosa. Put plainly: Antimicrobial activity against ampD::lox gene-deficient Pseudomonas aeruginosa PAO1 by Etest method in presence of beta-lactamase inhibitor Tazobactam. The essentials:
as §1

In experiment [16] the test system is Pseudomonas aeruginosa. Put plainly: Antimicrobial activity against dacB::lox and nagZ::lox gene-deficient Pseudomonas aeruginosa PAO1 by Etest method in presence of beta-lactamase inhibitor Tazobactam. The essentials:
(§4)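 MICs on Mueller-Hinton agar by Etest strips (piperacillin-tazobactam among the agents tested), per manufacturer's instructions.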

The test system of experiment [17] is Pseudomonas aeruginosa. In words: Antimicrobial activity against ampD::lox gene-deficient Pseudomonas aeruginosa PAO1 harboring dacB gene by broth microdilution method in presence of 0.5 mM NagZ inhibitor PUGNAc. The essentials: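 MICs of ceftazidime, aztreonam and piperacillin determined by broth microdilution in cation-adjusted Mueller-Hinton broth, with 0.5 mM of the N-acetyl-β-glucosaminidase (NagZ) inhibitor PUGNAc added alongside the β-lactam and untreated controls run in parallel; all measurements performed in triplicate.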

The subject of experiment [18] is Pseudomonas aeruginosa. In words: Antimicrobial activity against dacB::lox gene-deficient Pseudomonas aeruginosa PAO1 by broth microdilution method in presence of 0.5 mM NagZ inhibitor PUGNAc. The essentials: as §3
The test system of experiment [19] is Pseudomonas aeruginosa. In words: Antimicrobial activity against ampD::lox gene-deficient Pseudomonas aeruginosa PAO1 by broth microdilution method in presence of 0.5 mM NagZ inhibitor PUGNAc. The essentials: as §3
Experiment [20] relates to Pseudomonas aeruginosa. In words: Antimicrobial activity against Pseudomonas aeruginosa PAO1 by broth microdilution method in presence of 5 mM NagZ inhibitor PUGNAc. The essentials: as §3
The subject of experiment [21] is Pseudomonas aeruginosa. In words: Antimicrobial activity against ampD::lox and nagZ::lox gene-deficient Pseudomonas aeruginosa PAO1 by Etest method in presence of beta-lactamase inhibitor Tazobactam. The essentials: as §4
Experiment [22] concerns Pseudomonas aeruginosa. In words: Antimicrobial activity against ampD::lox gene-deficient Pseudomonas aeruginosa PAO1 by broth microdilution method. The essentials: as §3
Experiment [23] relates to Pseudomonas aeruginosa. Put plainly: Antimicrobial activity against dacB::lox gene-deficient Pseudomonas aeruginosa PAO1 by broth microdilution method. The essentials: as §3
Experiment [24] concerns Pseudomonas aeruginosa. Put plainly: Antimicrobial activity against dacB::lox gene-deficient Pseudomonas aeruginosa PAO1 by Etest method in presence of beta-lactamase inhibitor Tazobactam. The essentials: as §1
In experiment [25] the test system is Pseudomonas aeruginosa. In words: Antimicrobial activity against Pseudomonas aeruginosa PAO1 by Etest method in presence of beta-lactamase inhibitor Tazobactam. The essentials:
as §1

Experiment [26] deals with Pseudomonas aeruginosa. Put plainly: Antimicrobial activity against Pseudomonas aeruginosa PAO1 by broth microdilution method. The essentials:
as §3

For experiment [27], the system named is Pseudomonas aeruginosa. In words: Antimicrobial activity against ampD::lox, ampDh2::lox and ampDh3::lox gene-deficient Pseudomonas aeruginosa PAO1 by Etest method in presence of beta-lactamase inhibitor Tazobactam. The essentials: as §2
Experiment [28] relates to Pseudomonas aeruginosa. In words: Antimicrobial activity against ampC::lox gene-deficient Pseudomonas aeruginosa PAO1 by Etest method in presence of beta-lactamase inhibitor Tazobactam. The essentials:
as §1

Experiment [29] concerns Pseudomonas aeruginosa. Put plainly: Antimicrobial activity against ampD::lox and nagZ::lox gene-deficient Pseudomonas aeruginosa PAO1 harboring dacB gene by Etest method in presence of beta-lactamase inhibitor Tazobactam. The essentials:
as §1

Experiment [30] relates to Pseudomonas aeruginosa. Put plainly: Antimicrobial activity against ampR::lox gene-deficient Pseudomonas aeruginosa PAO1 by Etest method in presence of beta-lactamase inhibitor Tazobactam. The essentials: as §1
The test system of experiment [31] is Pseudomonas aeruginosa. Put plainly: Antimicrobial activity against nagZ::lox gene-deficient Pseudomonas aeruginosa PAO1 by Etest method in presence of beta-lactamase inhibitor Tazobactam. The essentials: as §1
The test system of experiment [32] is Pseudomonas aeruginosa. In words: Antimicrobial activity against ampD::lox gene-deficient Pseudomonas aeruginosa PAO1 by broth microdilution method in presence of 5 mM NagZ inhibitor PUGNAc. The essentials:
as §3

Experiment [33] has as its system Pseudomonas aeruginosa. Put plainly: Antimicrobial activity against dacB::lox gene-deficient Pseudomonas aeruginosa PAO1 by broth microdilution method in presence of 5 mM NagZ inhibitor PUGNAc. The essentials:
as §3

Experiment [34] concerns Pseudomonas aeruginosa. Put plainly: Antimicrobial activity against ampD::lox, ampDh2::lox,ampDh3::lox and nagZ::lox gene-deficient Pseudomonas aeruginosa PAO1 by Etest method in presence of beta-lactamase inhibitor Tazobactam. The essentials: as §4
Experiment [35] has as its system Pseudomonas aeruginosa. Put plainly: Antimicrobial activity against ampD::lox gene-deficient Pseudomonas aeruginosa PAO1 harboring dacB gene by broth microdilution method in presence of 5 mM NagZ inhibitor PUGNAc. The essentials: as §3

Values after ≈ are worked out from the molar mass of the structure shown. Some results are limits rather than exact numbers.

Turning to `C[C@@H](O)[C@H]1C(=O)N2C(C(=O)O)=C(S[C@@H]3CN[C@H](C(=O)N(C)C)C3)[C@H](C)[C@H]12` [MEROPENEM], the MIC against Pseudomonas aeruginosa [1] was found to be 1.5 µg/mL (≈ 3.91 µM); against Pseudomonas aeruginosa [2] it was 1 µg/mL (≈ 2.61 µM); with Pseudomonas aeruginosa [3] it was 0.25 µg/mL (≈ 0.652 µM); against Pseudomonas aeruginosa [4] it was 0.5 µg/mL (≈ 1.3 µM); in the experiment with Pseudomonas aeruginosa [5], 0.5 µg/mL (≈ 1.3 µM); in the experiment on Pseudomonas aeruginosa [6], 0.25 µg/mL (≈ 0.652 µM). The MIC amounted to 0.38 µg/mL (≈ 0.991 µM) in the experiment on Pseudomonas aeruginosa [7]; 0.38 µg/mL (≈ 0.991 µM) against Pseudomonas aeruginosa [8]; 0.5 µg/mL (≈ 1.3 µM) in the experiment with Pseudomonas aeruginosa [9]; 1 µg/mL (≈ 2.61 µM) in the experiment with Pseudomonas aeruginosa [10]; 1 µg/mL (≈ 2.61 µM) against Pseudomonas aeruginosa [11]; 0.38 µg/mL (≈ 0.991 µM) against Pseudomonas aeruginosa [12].

For the compound `CCN1CCN(C(=O)N[C@@H](C(=O)N[C@@H]2C(=O)N3[C@@H]2SC(C)(C)[C@@H]3C(=O)O)c2ccccc2)C(=O)C1=O` [PIPERACILLIN], the MIC was 4 µg/mL in the experiment with Pseudomonas aeruginosa [13]; 384 µg/mL (≈ 742 µM) against Pseudomonas aeruginosa [14]; 32 µg/mL with Pseudomonas aeruginosa [15]; 3 µg/mL in the experiment with Pseudomonas aeruginosa [16]; 256 µg/mL in the experiment on Pseudomonas aeruginosa [17]; 32 µg/mL in the experiment on Pseudomonas aeruginosa [18]. The MIC was 24 µg/mL in the experiment with Pseudomonas aeruginosa [19]; 4 µg/mL in the experiment on Pseudomonas aeruginosa [20]; 3 µg/mL in the experiment on Pseudomonas aeruginosa [21]; 48 µg/mL (≈ 92.7 µM) in the experiment on Pseudomonas aeruginosa [22]; 64 µg/mL (≈ 124 µM) in the experiment with Pseudomonas aeruginosa [23]; 64 µg/mL in the experiment on Pseudomonas aeruginosa [24]. Further, the MIC in the experiment with Pseudomonas aeruginosa [25] was 2 µg/mL; with Pseudomonas aeruginosa [26] it was 4 µg/mL (≈ 7.73 µM); in the experiment with Pseudomonas aeruginosa [27] it was over 256 µg/mL; in the experiment on Pseudomonas aeruginosa [28] it was 2 µg/mL; in the experiment on Pseudomonas aeruginosa [29], 16 µg/mL; in the experiment on Pseudomonas aeruginosa [30], 4 µg/mL. The MIC came out at 2 µg/mL in the experiment on Pseudomonas aeruginosa [31]; 24 µg/mL in the experiment with Pseudomonas aeruginosa [32]; 24 µg/mL in the experiment with Pseudomonas aeruginosa [33]; 8 µg/mL in the experiment with Pseudomonas aeruginosa [34]; 256 µg/mL with Pseudomonas aeruginosa [35].

Consider `C[C@@H](O)[C@H]1C(=O)N2C(C(=O)O)=C(SCCNC=N)C[C@H]12` [IMIPENEM ANHYDROUS], for which the MIC in the experiment on Pseudomonas aeruginosa [1] is 2 µg/mL (≈ 6.68 µM); in the experiment with Pseudomonas aeruginosa [2], 2 µg/mL (≈ 6.68 µM); against Pseudomonas aeruginosa [3] it was 0.5 µg/mL (≈ 1.67 µM); against Pseudomonas aeruginosa [4], 1 µg/mL (≈ 3.34 µM); in the experiment with Pseudomonas aeruginosa [5] it was 1 µg/mL (≈ 3.34 µM); in the experiment with Pseudomonas aeruginosa [6], 0.5 µg/mL (≈ 1.67 µM). Moreover, the MIC was found to be 1 µg/mL (≈ 3.34 µM) against Pseudomonas aeruginosa [7]; 2 µg/mL (≈ 6.68 µM) in the experiment on Pseudomonas aeruginosa [9]; 1.5 µg/mL (≈ 5.01 µM) against Pseudomonas aeruginosa [10]; 2 µg/mL (≈ 6.68 µM) against Pseudomonas aeruginosa [11]; 2 µg/mL (≈ 6.68 µM) against Pseudomonas aeruginosa [12].

Values taken from ChEMBL document CHEMBL1687765, “NagZ inactivation prevents and reverts beta-lactam resistance, driven by AmpD and PBP 4 mutations, in Pseudomonas aeruginosa” (2010).
